{
  "source": "ChEMBL document CHEMBL1629587",
  "about": "“Discovery of a small-molecule inhibitor of {beta}-1,6-glucan synthesis” (2009)",
  "key": {"Cryptococcus neoformans [1]": {"test_system": "Cryptococcus neoformans", "assay": "Antifungal activity against Cryptococcus neoformans ATCC 90112 after 24 hrs by microdilution method", "format": "functional", "details": "ATCC 90112, 24 h", "method_in_brief": "(§1)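 CLSI broth microdilution run at 30°C instead of standard temperature; starting inoculum 1 × 10^3 to 3 × 10^3 cells/ml; DMSO under 1% final. Endpoints: MIC-0 = lowest concentration giving an optically clear well; MIC-2 = 50% drop versus drug-free control in absorbance at 570 nm with alamar blue redox indicator, used because treated cells clump.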"}, "Candida tropicalis": {"test_system": "Candida tropicalis", "assay": "Antifungal activity against Candida tropicalis ATCC 200956 after 24 hrs by microdilution method", "format": "functional", "details": "ATCC 200956, 24 h", "method_in_brief": "as §1"}, "Saccharomyces cerevisiae [2]": {"test_system": "Saccharomyces cerevisiae", "assay": "Inhibition of chitin synthesis in Saccharomyces cerevisiae AY-10 assessed as reduction in [14C]glucose incorporation at 0.078 to 1.25 ug/ml after 1 hr", "format": "functional, organism-based", "method_in_brief": "(§2)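 Exponential cells in RPMI 1640 at A595 about 0.6, pulse-labelled with [14C]glucose 2 μCi/ml plus drug at 30°C, sampled at 1 and 3 h. Cell wall fractionated: mannan from 3% NaOH extracts at 80°C by Fehling's reaction; residue digested with Zymolyase 100T (1 mg/ml), insoluble part = chitin; β-1,3-glucan = total glucan minus dialysed β-1,6-glucan. Scintillation counting; % change versus untreated.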"}, "Nakaseomyces glabratus [3]": {"test_system": "Nakaseomyces glabratus", "assay": "Antifungal activity against Candida glabrata IFO0622 after 24 hrs by microdilution method", "format": "functional", "details": "IFO0622, 24 h", "method_in_brief": "as §1"}, "Candida albicans [4]": {"test_system": "Candida albicans", "assay": "Inhibition of hyphal elongation of Candida albicans ATCC 24433 at 1 ug/ml after 24 hrs by microscopy", "format": "functional, organism-based", "method_in_brief": "(§3)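 Hyphae induced in HFM-7 medium (Lee's medium also used) on type I collagen-coated wells, drug 0, 1, 4 or 16 μg/ml; static culture at 37°C, viewed by light microscopy after 6 h or 24 h.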"}, "Saccharomyces cerevisiae [5]": {"test_system": "Saccharomyces cerevisiae", "assay": "Fungicidal activity against Saccharomyces cerevisiae YPH500 after 24 hrs by microdilution method", "format": "functional", "details": "YPH500, 24 h", "method_in_brief": "(§4)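 Fungicidal concentration: after the MIC plate read, 4 μl from each well transferred into 200 μl MOPS-buffered RPMI, incubated 24 h at 30°C; MFC = lowest drug concentration with no visible growth.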"}, "Candida albicans [6]": {"test_system": "Candida albicans", "assay": "Inhibition of hyphal elongation of Candida albicans ATCC 24433 at 1 ug/ml after 6 hrs by microscopy", "format": "functional, organism-based", "method_in_brief": "as §3"}, "Saccharomyces cerevisiae [7]": {"test_system": "Saccharomyces cerevisiae", "assay": "Fungicidal activity against Saccharomyces cerevisiae AY-10-R11 mutant after 24 hrs by microdilution method", "format": "functional", "details": "AY-10-R11, 24 h"}, "Nakaseomyces glabratus [8]": {"test_system": "Nakaseomyces glabratus", "assay": "Antifungal activity against Candida glabrata ATCC 200918 after 24 hrs by microdilution method", "format": "functional", "details": "ATCC 200918, 24 h", "method_in_brief": "as §1"}, "Saccharomyces cerevisiae [9]": {"test_system": "Saccharomyces cerevisiae", "assay": "Inhibition of mannan synthesis in Saccharomyces cerevisiae AY-10 assessed as reduction in [14C]glucose incorporation at 0.078 to 1.25 ug/ml after 3 hrs", "format": "functional, organism-based", "method_in_brief": "as §2"}, "Candida albicans [10]": {"test_system": "Candida albicans", "assay": "Fungicidal activity against Candida albicans ATCC 24433 after 24 hrs by microdilution method", "format": "functional", "details": "ATCC 24433, 24 h", "method_in_brief": "as §4"}, "Saccharomyces cerevisiae [11]": {"test_system": "Saccharomyces cerevisiae", "assay": "Inhibition of chitin synthesis in Saccharomyces cerevisiae AY-10 assessed as reduction in [14C]glucose incorporation at 0.078 to 1.25 ug/ml after 3 hrs", "format": "functional, organism-based", "method_in_brief": "as §2"}, "Cryptococcus neoformans [12]": {"test_system": "Cryptococcus neoformans", "assay": "Antifungal activity against Cryptococcus neoformans ATCC 90112 at 32 ug/ml after 24 hrs by microdilution method", "format": "functional, organism-based", "method_in_brief": "as §1"}, "Nakaseomyces glabratus [13]": {"test_system": "Nakaseomyces glabratus", "assay": "Fungicidal activity against Candida glabrata IFO0622 after 24 hrs by microdilution method", "format": "functional", "details": "IFO0622, 24 h", "method_in_brief": "as §4"}, "Kluyveromyces marxianus": {"test_system": "Kluyveromyces marxianus", "assay": "Antifungal activity against Candida kefyr ATCC 46764 after 24 hrs by microdilution method", "format": "functional", "details": "ATCC 46764, 24 h", "method_in_brief": "as §1"}, "Pichia kudriavzevii": {"test_system": "Pichia kudriavzevii", "assay": "Antifungal activity against Candida krusei TIMM0269 after 24 hrs by microdilution method", "format": "functional", "details": "TIMM0269, 24 h", "method_in_brief": "as §1"}, "Nakaseomyces glabratus [14]": {"test_system": "Nakaseomyces glabratus", "assay": "Induction of multibudding phenotype in Candida glabrata IFO0622 after 18 hrs by microscopy", "format": "functional, organism-based", "method_in_brief": "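Exponential-phase cells suspended in RPMI 1640 with or without drug (2 μg/ml shown), shaken gently 18 h at 30°C, fixed in 3% glutaraldehyde in 0.1 M phosphate buffer, inspected by inverted light microscopy.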"}},
  "note": "Calls of active or inactive are those of the source. The calls are words filed in the database; no cut-off is given here.",
  "data": [
    {"smiles": "CCc1c(C)c(C#N)c2nc3ccccc3n2c1NCCN(CC)CC", "values": [
      {"measurement": "MIC", "setting": "Cryptococcus neoformans [1]", "value": "> 32", "unit": "µg/mL"},
      {"measurement": "MIC50", "setting": "Cryptococcus neoformans [1]", "value": "> 32", "unit": "µg/mL"},
      {"measurement": "MIC", "setting": "Candida tropicalis", "value": 1, "unit": "µg/mL"},
      {"measurement": "MIC50", "setting": "Candida tropicalis", "value": 1, "unit": "µg/mL"},
      {"measurement": "inhibition", "setting": "Saccharomyces cerevisiae [2]", "value": "inactive"},
      {"measurement": "MIC", "setting": "Nakaseomyces glabratus [3]", "value": 2, "unit": "µg/mL"},
      {"measurement": "MIC50", "setting": "Nakaseomyces glabratus [3]", "value": 1, "unit": "µg/mL"},
      {"measurement": "inhibition", "setting": "Candida albicans [4]", "value": "Active"},
      {"measurement": "MFC", "setting": "Saccharomyces cerevisiae [5]", "value": "> 32", "unit": "µg/mL"},
      {"measurement": "inhibition", "setting": "Candida albicans [6]", "value": "Active"},
      {"measurement": "MIC", "setting": "Saccharomyces cerevisiae [7]", "value": 8, "unit": "µg/mL"},
      {"measurement": "MIC", "setting": "Nakaseomyces glabratus [8]", "value": 4, "unit": "µg/mL"},
      {"measurement": "MIC50", "setting": "Nakaseomyces glabratus [8]", "value": 4, "unit": "µg/mL"},
      {"measurement": "inhibition", "setting": "Saccharomyces cerevisiae [9]", "value": "inactive"},
      {"measurement": "MFC", "setting": "Candida albicans [10]", "value": "> 32", "unit": "µg/mL"},
      {"measurement": "inhibition", "setting": "Saccharomyces cerevisiae [11]", "value": "inactive"},
      {"measurement": "Activity", "setting": "Cryptococcus neoformans [12]", "value": "inactive"},
      {"measurement": "MFC", "setting": "Nakaseomyces glabratus [13]", "value": 32, "unit": "µg/mL"},
      {"measurement": "MIC", "setting": "Kluyveromyces marxianus", "value": 2, "unit": "µg/mL"},
      {"measurement": "MIC50", "setting": "Kluyveromyces marxianus", "value": 1, "unit": "µg/mL"},
      {"measurement": "MIC", "setting": "Pichia kudriavzevii", "value": 16, "unit": "µg/mL"},
      {"measurement": "MIC50", "setting": "Pichia kudriavzevii", "value": 8, "unit": "µg/mL"},
      {"measurement": "Activity", "setting": "Nakaseomyces glabratus [14]", "value": "Active"}
    ]}
  ]
}
